The record followed here is ChEMBL document CHEMBL4219037, “Modified biphenyl Hsp90 C-terminal inhibitors for the treatment of cancer” (Bioorg Med Chem Lett, 2017).

What is called IC50 is the concentration that gives 50% inhibition. The low end stands for inhibition by little substance, the high end for a need for much substance.

One experiment deals with MCF7. The experiment is described as follows: Antiproliferative activity against human MCF7 cells after 72 hrs by MTS assay. It counts as functional, cell-based. Conditions: MCF7, 72 h. The gist of the method:
(§1)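 Cells kept in Advanced DMEM/F12 at 37 °C, 5% CO2, humidified. Seeded at 3000 cells/well, left 24 h, then given compound or vehicle in DMSO (1% DMSO final) at varying concentrations for 72 h. Viable cells read by MTS/PMS proliferation kit. Vehicle wells set to 100% proliferation. IC50 as mean ± SD of at least three separate experiments run in triplicate.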

In a further experiment the test system is SK-BR-3. The experiment is described as follows: Antiproliferative activity against human SKBR3 cells after 72 hrs by MTS assay. It counts as functional, cell-based. Conditions: SK-BR-3, 72 h. The gist of the method: as §1
For orientation: Tetrazolium assays rely on reduction of a dye to a coloured formazan, in cell work by metabolically active cells.

Experiment [1] is described as follows: Antiproliferative activity against human LNCaP-LN3 cells after 72 hrs by MTS assay. It is filed as functional, cell-based. The settings on record: LNCaP-LN3, 72 h. In a few lines: as §1
Experiment [2] in a line: Antiproliferative activity against human PC3MM2 cells after 72 hrs by MTS assay. The settings on record: PC3MM2, 72 h. It counts as functional, cell-based. In a few lines:
as §1

Experiment [3] concerns the target T1, Heat shock protein HSP90 (Homo sapiens) (UniProt P07900+P08238). The experiment is described as follows: Inhibition of C-terminal HSP90 in human MCF7 cells assessed as degradation of cyclin D1 at 4.49 to 44.95 uM after 24 hrs by Western blot analysis relative to control. It is filed as cell-based.
The target of experiment [4] is T1, Heat shock protein HSP90 (Homo sapiens). Nature of the experiment: Inhibition of C-terminal HSP90 in human MCF7 cells assessed as degradation of HER2 at 4.49 to 44.95 uM after 24 hrs by Western blot analysis relative to control. It is filed as cell-based. Background: A western blot detects proteins with antibodies after separation by electrophoresis.
The target is the same in experiment [5]. The experiment is described as follows: Inhibition of C-terminal HSP90 in human MCF7 cells assessed as degradation of cRAF at 4.49 to 44.95 uM after 24 hrs by Western blot analysis relative to control. It counts as cell-based.
The target is the same in experiment [6]. Nature of the experiment: Inhibition of […] HSP90 in human MCF7 cells assessed as reduction in HSP90 expression at 4.49 to 44.95 uM after 24 hrs by Western blot analysis relative to control. It is filed as cell-based.
Experiment [7] has the same target. The experiment is described as follows: Inhibition of C-terminal HSP90 in human MCF7 cells assessed as degradation of cyclin D1 at 2.945 to 29.45 uM after 24 hrs by Western blot analysis relative to control. It is filed as cell-based.
For experiment [8] the target is unchanged. The experiment is described as follows: Inhibition of C-terminal HSP90 in human MCF7 cells assessed as degradation of cRAF at 2.945 to 29.45 uM after 24 hrs by Western blot analysis relative to control. It counts as cell-based.
Experiment [9] has the same target. The experiment is described as follows: Inhibition of C-terminal HSP90 in human MCF7 cells assessed as degradation of HER2 at 2.945 to 29.45 uM after 24 hrs by Western blot analysis relative to control. It counts as cell-based.
The target is the same in experiment [10]. Nature of the experiment: Inhibition of […] HSP90 in human MCF7 cells assessed as reduction in HSP90 expression at 2.945 to 29.45 uM after 24 hrs by Western blot analysis relative to control. It is filed as cell-based.

Calls of active or inactive are those of the source. The calls are words filed in the database; no cut-off is given here. Bounds are passed on as bounds.

As for `COc1cccc(-c2cc(C(=O)NCCc3ccc(O[C@@H]4OC(C)(C)[C@H](OC)[C@@H](O)[C@H]4O)c(C)c3-c3cccc(F)c3)ccc2OC)c1`, the half-maximal inhibitory concentration (IC50) with MCF7 was 8.99 µM; in the experiment with SK-BR-3, 43.5 µM; in experiment [1], 25.1 µM; in experiment [2], > 50 µM. Also, the inhibition entry in [3], in [4] and in experiment [5] was “Active” in each case. Moreover, the inhibition result in experiment [6] is “inactive”.

`COc1cccc(-c2cc(C(=O)NCCc3c(O)cc(OC4CCN(C)CC4)cc3-c3cccc(F)c3)ccc2OC)c1`: the IC50 with MCF7 is 12.2 µM; with SK-BR-3, 15.7 µM; in [1], 44.8 µM; in experiment [2], > 50 µM.

On to `COc1cccc(-c2cc(C(=O)NCCc3ccc(OC4CCN(C)CC4)c(C)c3-c3cccc(F)c3)ccc2OC)c1`, for which the 50% inhibitory concentration (IC50) in the experiment on MCF7 was 17.8 µM; with SK-BR-3, 21.3 µM; in experiment [1] it was > 50 µM; in experiment [2] it was > 50 µM.

`COc1cccc(-c2cc(C(=O)NCCc3c(OC)cc(OC4CCN(C)CC4)cc3-c3cccc(F)c3)ccc2OC)c1`: the IC50 in the experiment with MCF7 is 8.71 µM; in the experiment with SK-BR-3, 5.72 µM; in experiment [1], > 100 µM; in experiment [2] it was 32.1 µM.

In the case of `CC(C)=CCc1cc(C(=O)NCCc2ccc(OC3CCN(C)CC3)c(O)c2-c2cccc(F)c2)ccc1O`, the IC50 in the experiment with MCF7 came out at 1.45 µM; in the experiment on SK-BR-3 it was 3.25 µM; in [1], 23.1 µM; in experiment [2] it was 42.3 µM.

With `COc1cc(OC2CCN(C)CC2)cc(-c2cccc(F)c2)c1CCNC(=O)c1ccc(O)c(CC=C(C)C)c1`, the concentration for half-maximal inhibition (IC50) in the experiment on MCF7 was 7.86 µM; in the experiment with SK-BR-3, 8.16 µM; in experiment [1], > 100 µM; in [2], 1.84 µM.

Turning to `COc1cccc(-c2cc(C(=O)NCCc3cc(C)c(OC4CCN(C)CC4)cc3-c3cccc(F)c3)ccc2OC)c1`, the concentration for half-maximal inhibition (IC50) in the experiment on MCF7 stood at 9.14 µM; in the experiment with SK-BR-3, 7.81 µM; in [1], 20.8 µM; in experiment [2], 13.9 µM.

Take `CO[C@@H]1[C@@H](O)[C@@H](O)[C@H](Oc2ccc(CCNC(C)=O)c(-c3cccc(F)c3)c2)OC1(C)C` [CEMDOMESPIB]: the IC50 (with MCF7; in the experiment with SK-BR-3; in experiment [1]; in [2]) was > 500 µM each time.

For `COc1cccc(-c2cc(C(=O)NCCc3cc(C)c(O[C@@H]4OC(C)(C)[C@H](OC)[C@@H](O)[C@H]4O)cc3-c3cccc(F)c3)ccc2OC)c1`, the IC50 is > 50 µM in the experiment with MCF7, 43.9 µM with SK-BR-3, > 100 µM in experiment [1] and > 100 µM in experiment [2].

Turning to `CC(C)=CCc1cc(C(=O)NCCc2c(O)cc(OC3CCN(C)CC3)cc2-c2cccc(F)c2)ccc1O`, the half-maximal inhibitory concentration (IC50) is 5.89 µM with MCF7, 7.59 µM in the experiment with SK-BR-3, 22.8 µM in experiment [1] and 1.32 µM in experiment [2]. In addition, the inhibition result in experiment [7], in experiment [8] and in experiment [9] was “Active” in each case. In addition, in experiment [10], the inhibition result was “inactive”.

`COc1cccc(-c2cc(C(=O)NCCc3ccc(OC4CCN(C)CC4)c(N)c3-c3cccc(F)c3)ccc2OC)c1`: the 50% inhibitory concentration (IC50) turned out to be 11.3 µM with MCF7, 15.3 µM with SK-BR-3, 22.4 µM in experiment [1] and 18.9 µM in experiment [2].

On to `COc1cccc(-c2cc(C(=O)NCCc3c(OC)cc(O[C@@H]4OC(C)(C)[C@H](OC)[C@@H](O)[C@H]4O)cc3-c3cccc(F)c3)ccc2OC)c1`, for which the half-inhibitory concentration (IC50) in the experiment on MCF7 came out at 44.7 µM; in the experiment with SK-BR-3, 49.4 µM; in experiment [1] it was 8.09 µM; in experiment [2], 10.6 µM.

Turning to `COc1cccc(-c2cc(C(=O)NCCc3ccc(OC4CCN(C)CC4)cc3-c3cccc(F)c3)ccc2OC)c1`, the IC50 was found to be 15.4 µM with MCF7, 23.7 µM in the experiment with SK-BR-3, 22.5 µM in [1] and 5.49 µM in experiment [2].

With `COc1cccc(-c2cc(C(=O)NCCc3ccc(OC4CCN(C)CC4)c(O)c3-c3cccc(F)c3)ccc2OC)c1`, the concentration for half-maximal inhibition (IC50) with MCF7 turned out to be 11.3 µM; in the experiment with SK-BR-3 it was 9.29 µM; in experiment [1], 22.4 µM; in experiment [2], 8.61 µM.

`CC(C)=CCc1cc(C(=O)NCCc2cc(C)c(OC3CCN(C)CC3)cc2-c2cccc(F)c2)ccc1O`: the IC50 in the experiment on MCF7 was 35.6 µM; with SK-BR-3 it was 15.2 µM; in experiment [1], > 100 µM; in [2], > 100 µM.

Consider `COc1cccc(-c2cc(C(=O)NCCc3ccc(O[C@@H]4OC(C)(C)[C@H](OC)[C@@H](O)[C@H]4O)cc3-c3cccc(F)c3)ccc2OC)c1`, for which the IC50 in the experiment on MCF7 was > 50 µM; with SK-BR-3 it was > 50 µM; in experiment [1] it was 15.9 µM; in [2], > 50 µM.

On to `COc1cccc(-c2cc(C(=O)NCCc3c(O)cc(O[C@@H]4OC(C)(C)[C@H](OC)[C@@H](O)[C@H]4O)cc3-c3cccc(F)c3)ccc2OC)c1`, for which the 50% inhibitory concentration (IC50) is 23.8 µM with MCF7, 23.5 µM with SK-BR-3, > 50 µM in experiment [1] and > 50 µM in experiment [2].
